Measurements reported in ChEMBL document CHEMBL3351861, “New synthetic sulfone derivatives inhibit growth, adhesion and the leucine arylamidase APE2 gene expression of Candida albicans in vitro” (2015).
The source made the active and inactive calls. The rule behind the calls is not given here.

How the values were obtained:
Candida albicans [1] = experiment: Increase in APE2 gene expression in compound pre-treated Candida albicans CAI4 expressing delta-cph1/delta-efg1 gene grown on human Caco2 cells monolayer at 16 ug/ml pre-treated for 2 hrs measured after 18 hrs by RT-PCR method; format: functional, Caco-2
In short: (§1)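 Blastoconidia are pre-incubated 2 h with 16 µg/ml sulfone in RPMI. They are then washed, resuspended in RPMI and placed on Caco-2 monolayers at 37°C, with RNA taken at 6 or 18 h. Real-time RT-PCR uses SYBR Green with 250 nM primers and 60 ng cDNA: 95°C 15 min, then 45 cycles of 94°C 15 s and 60°C 1 min, plus a melt curve. APE2 is normalized to ACT1 by 2^-ΔΔCt with 90028 as calibrator; three experiments.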

Candida albicans [2] = experiment: Reduction in APE2 gene expression in compound pre-treated Candida albicans CAI4 expressing delta-cph1/delta-efg1 (EFG1) gene grown on human Caco2 cells monolayer at 16 ug/ml pre-treated for 2 hrs measured after 6 hrs by RT-PCR method; format: functional, Caco-2; in short: as §1
Candida albicans [3] = experiment: Reduction in APE2 gene expression in compound pre-treated Candida albicans CAI4 expressing delta-cph1 gene grown on human Caco2 cells monolayer at 16 ug/ml pre-treated for 2 hrs measured after 6 hrs by RT-PCR method; format: functional, Caco-2; in short: as §1
Candida albicans [4] = experiment: Reduction in APE2 gene expression in compound pre-treated Candida albicans CAI4 expressing delta-cph1 gene grown under YEPD medium at 16 ug/ml pre-treated for 2 hrs measured after 18 hrs by RT-PCR method; format: functional
In short: (§2)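 Blastoconidia from YEPD (10^4 cfu/ml) are washed and exposed 2 h to 16 µg/ml sulfone in YEPD. They are then washed and regrown 18 h at 30°C in YEPD before RNA extraction. Real-time RT-PCR uses SYBR Green with 250 nM primers and 60 ng cDNA: 95°C 15 min, then 45 cycles of 94°C 15 s and 60°C 1 min, plus a dissociation curve. APE2 is normalized to ACT1 by 2^-ΔΔCt with strain 90028 as calibrator; three experiments.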

Candida albicans [5] = experiment: Reduction in APE2 gene expression in compound pre-treated Candida albicans CAI4 expressing delta-efg1 (EFG1) gene grown on human Caco2 cells monolayer at 16 ug/ml pre-treated for 2 hrs measured after 18 hrs by RT-PCR method; format: functional, Caco-2
In short: (§3)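 Caco-2 was seeded at 1.2×10^5 cells/ml in EMEM (10% FCS, 1 mM pyruvate, no antibiotics) for 18 h at 37°C, 5% CO2. Yeast (10^4 cfu/ml) was pre-incubated 2 h in RPMI with 16 µg/ml sulfone, washed, resuspended in RPMI and inoculated onto the monolayer at 37°C. APE2 mRNA was measured by SYBR qPCR against ACT1 (2^-ΔΔCt, 90028 calibrator), in triplicate.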

Candida albicans [6] = experiment: Reduction in APE2 gene expression in compound pre-treated Candida albicans CAI4 expressing delta-cph1/delta-efg1 (EFG1) gene grown on human Caco2 cells monolayer at 16 ug/ml pre-treated for 2 hrs measured after 18 hrs by RT-PCR method; format: functional, Caco-2; in short: as §1
Candida albicans [7] = experiment: Inhibition of cell adhesion of compound pre-treated Candida albicans CAI4 expressing delta-efg1 (EFG1) gene to human Caco2 cells assessed as cell adhesion level at 2 ug/ml pre-incubated for 18 hrs by colony counting method (reference value: 2.6 +/- 2.33%); format: functional, Caco-2; set-up: scale not given: the % may be the effect or the level left
Candida albicans [8] = experiment: Reduction in APE2 gene expression in compound pre-treated Candida albicans 90028 grown on human Caco2 cells monolayer at 16 ug/ml pre-treated for 2 hrs measured after 6 hrs by RT-PCR method; format: functional, Caco-2; in short: as §1
Candida albicans [9] = experiment: Reduction in APE2 gene expression in compound pre-treated Candida albicans CAI4 expressing delta-cph1/delta-efg1 gene grown under YEPD medium at 16 ug/ml pre-treated for 2 hrs measured after 18 hrs by RT-PCR method; format: functional; in short: as §2
Candida albicans [10] = experiment: Reduction in APE2 gene expression in compound pre-treated Candida albicans CAI4 expressing delta-cph1 (CPH1) gene grown on human Caco2 cells monolayer at 16 ug/ml pre-treated for 2 hrs measured after 6 hrs by RT-PCR method; format: functional, Caco-2; in short: as §1
Candida albicans [11] = experiment: Reduction in APE2 gene expression in compound pre-treated Candida albicans CAI4 expressing delta-efg1 gene grown on human Caco2 cells monolayer at 16 ug/ml pre-treated for 2 hrs measured after 18 hrs by RT-PCR method; format: functional, Caco-2; in short: as §3
Candida albicans [12] = experiment: Reduction in APE2 gene expression in compound pre-treated Candida albicans CAI4 expressing delta-cph1 gene grown on human Caco2 cells monolayer at 16 ug/ml pre-treated for 2 hrs measured after 18 hrs by RT-PCR method; format: functional, Caco-2; in short: as §1
Candida albicans [13] = experiment: Inhibition of cell adhesion of compound pre-treated Candida albicans CAI4 expressing delta-efg1 (EFG1) gene to human Caco2 cells assessed as cell adhesion level at 4 ug/ml pre-incubated for 18 hrs by colony counting method (reference value: 2.6 +/- 2.33%); format: functional, Caco-2; set-up: scale not given: the % may be the effect or the level left
Candida albicans [14] = experiment: Reduction in APE2 gene expression in compound pre-treated Candida albicans CAI4 expressing delta-cph1 (CPH1) gene grown under YEPD medium at 16 ug/ml pre-treated for 2 hrs measured after 18 hrs by RT-PCR method; format: functional; in short: as §2
Candida albicans [15] = experiment: Reduction in APE2 gene expression in compound pre-treated Candida albicans CAI4 expressing delta-cph1 (CPH1) gene grown on human Caco2 cells monolayer at 16 ug/ml pre-treated for 2 hrs measured after 18 hrs by RT-PCR method; format: functional, Caco-2; in short: as §1
Candida albicans [16] = experiment: Reduction in APE2 gene expression in compound pre-treated Candida albicans 90028 grown under YEPD medium at 16 ug/ml pre-treated for 2 hrs measured after 18 hrs by RT-PCR method; format: functional; in short: as §2
Candida albicans [17] = experiment: Reduction in APE2 gene expression in compound pre-treated Candida albicans CAI4 expressing delta-cph1/delta-efg1 (EFG1) gene grown under YEPD medium at 16 ug/ml pre-treated for 2 hrs measured after 18 hrs by RT-PCR method; format: functional; in short: as §2
Candida albicans [18] = experiment: Inhibition of hyphae formation in Candida albicans 90028 assessed as appearance of spherical blastoconidia with polarly located budding without filament formation at 16 ug/ml incubated for 18 hrs by phase contrast microscopy
Candida albicans [19] = experiment: Reduction in APE2 gene expression in compound pre-treated Candida albicans SC5314 grown under YEPD medium at 16 ug/ml pre-treated for 2 hrs measured after 18 hrs by RT-PCR method; format: functional
In short: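 YEPD-grown yeast (18 h, 30°C) washed and held at 10^4 cfu/ml in YEPD with 16 µg/ml sulfone for 2 h. Cells were then washed and regrown 18 h at 30°C in YEPD. Total RNA was reverse-transcribed and SYBR Green qPCR run (250 nM primers, 60 ng cDNA, 45 cycles). APE2 was normalized to ACT1 by 2^-ΔΔCt with strain 90028 as calibrator. Done in triplicate on three occasions.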

Candida albicans [20] = experiment: Reduction in APE2 gene expression in compound pre-treated Candida albicans CAI4 expressing delta-efg1 (EFG1) gene grown on human Caco2 cells monolayer at 16 ug/ml pre-treated for 2 hrs measured after 6 hrs by RT-PCR method; format: functional, Caco-2; in short: as §3
Candida albicans [21] = experiment: Inhibition of cell adhesion of compound pre-treated Candida albicans 90028 to human Caco2 cells assessed as cell adhesion level at 4 ug/ml pre-incubated for 18 hrs by colony counting method (reference value: 1.58 +/- 0.67%); format: functional, Caco-2; set-up: scale not given: the % may be the effect or the level left

NNc1ccc(S(=O)(=O)C(Cl)(Br)Br)cc1[N+](=O)[O-]
fold change (FC) (Candida albicans [1]): 1.38
fold change (FC) (Candida albicans [2]): 9.42
fold change (FC) (Candida albicans [3]): 10.83
ΔCt (Candida albicans [4]): 0.11
fold change (FC) (Candida albicans [5]): 8.72
fold change (FC) (Candida albicans [6]): 3.55
Activity (Candida albicans [7]): 0.51%
ΔCt (Candida albicans [8]): 7.44
ΔCt (Candida albicans [9]): 4.05
fold change (FC) (Candida albicans [10]): 10.25
fold change (FC) (Candida albicans [11]): 9.07
fold change (FC) (Candida albicans [12]): 4.05
Activity (Candida albicans [13]): 0.91%
ΔCt (Candida albicans [14]): 4.71
fold change (FC) (Candida albicans [15]): 9.29
ΔCt (Candida albicans [16]): 2.82
ΔCt (Candida albicans [17]): 3.3
Activity (Candida albicans [18]): Active
ΔCt (Candida albicans [19]): 2.84
fold change (FC) (Candida albicans [20]): 10.7
Activity (Candida albicans [21]): 0.91%
